Data published in ChEMBL document CHEMBL1136765, “1,3-dioxolane-based ligands as a novel class of alpha1-adrenoceptor antagonists” (J Med Chem, 2003).

Experiments:
[1] = Selectivity over human alpha-1d/alpha-1b receptor
[2] = biological target: Alpha adrenergic receptor (1a and 1d) (Homo sapiens) (UniProt P35348+P25100); experiment: Selectivity over human alpha-1d/alpha-1a receptor; assay type: protein assay
[3] = biological target: Alpha adrenergic receptor 1A and 1B (Rattus norvegicus) (UniProt P15823+P43140); experiment: Selectivity given as ratio of pKb value against alpha1A receptor to pKb value against alpha-1B receptor in rat; assay type: functional
Chain of Alpha adrenergic receptor 1A and 1B (Rattus norvegicus) (P15823 whole entry, looked up, one chain of several): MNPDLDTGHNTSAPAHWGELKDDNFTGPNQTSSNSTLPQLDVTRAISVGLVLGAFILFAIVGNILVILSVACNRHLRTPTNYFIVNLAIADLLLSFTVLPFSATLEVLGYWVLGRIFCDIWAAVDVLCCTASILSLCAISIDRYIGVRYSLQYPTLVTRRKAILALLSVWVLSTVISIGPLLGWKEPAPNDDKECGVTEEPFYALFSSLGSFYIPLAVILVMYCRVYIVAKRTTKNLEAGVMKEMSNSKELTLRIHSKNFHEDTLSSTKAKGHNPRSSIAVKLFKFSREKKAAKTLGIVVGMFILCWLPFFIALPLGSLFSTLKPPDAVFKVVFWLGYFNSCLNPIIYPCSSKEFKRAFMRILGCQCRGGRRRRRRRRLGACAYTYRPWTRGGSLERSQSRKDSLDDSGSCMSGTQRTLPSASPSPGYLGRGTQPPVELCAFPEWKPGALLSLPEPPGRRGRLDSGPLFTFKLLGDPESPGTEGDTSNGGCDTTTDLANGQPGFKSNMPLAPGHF

[4] = biological target: T1, Alpha-1B adrenergic receptor (Homo sapiens, UniProt P35368); experiment: Affinity constant towards human recombinant Alpha-1B adrenergic receptor using [3H]prazosin (from CHO cells) as radioligand by radioligand binding assay; assay type: cell-based
T1 sequence (P35368 whole entry): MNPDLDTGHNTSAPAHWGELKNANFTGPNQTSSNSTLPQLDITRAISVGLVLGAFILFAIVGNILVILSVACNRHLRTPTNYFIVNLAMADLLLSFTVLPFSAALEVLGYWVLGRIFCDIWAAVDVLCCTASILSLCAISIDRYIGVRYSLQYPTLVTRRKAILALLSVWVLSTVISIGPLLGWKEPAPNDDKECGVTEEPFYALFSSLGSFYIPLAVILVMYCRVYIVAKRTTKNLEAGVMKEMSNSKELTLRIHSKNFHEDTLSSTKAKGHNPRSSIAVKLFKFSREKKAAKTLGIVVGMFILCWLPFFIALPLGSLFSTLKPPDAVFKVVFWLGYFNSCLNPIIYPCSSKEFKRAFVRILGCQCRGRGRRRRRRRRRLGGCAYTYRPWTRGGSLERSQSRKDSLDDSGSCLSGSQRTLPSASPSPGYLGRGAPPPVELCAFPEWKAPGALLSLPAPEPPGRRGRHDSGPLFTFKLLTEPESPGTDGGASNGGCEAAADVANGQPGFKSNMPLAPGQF
Method in brief: (§1)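 Membranes of CHO cells stably expressing each cloned human α1 subtype (30 µg protein) incubated with 0.1-0.4 nM [3H]prazosin in 50 mM Tris-HCl pH 7.4, 30 min at 25 °C, with competitor. Nonspecific binding with 10 µM phentolamine. Stopped by ice-cold buffer and filtration on PEI-pretreated filters. IC50 by curve fitting, Ki via Cheng-Prusoff. Mean of two to three experiments in triplicate.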

[5] = biological target: Adrenergic receptors; alpha-1 A & B (Homo sapiens) (UniProt P35348+P35368); experiment: Selectivity over alpha-1a/alpha-1b; assay type: protein assay
[6] = biological target: T2, Alpha-1D adrenergic receptor (Homo sapiens, UniProt P25100); experiment: Affinity constant towards human recombinant Alpha-1D adrenergic receptor using [3H]prazosin (from CHO cells) as radioligand by radioligand binding assay; assay type: cell-based; method in brief: as §1
T2 sequence (P25100 whole entry): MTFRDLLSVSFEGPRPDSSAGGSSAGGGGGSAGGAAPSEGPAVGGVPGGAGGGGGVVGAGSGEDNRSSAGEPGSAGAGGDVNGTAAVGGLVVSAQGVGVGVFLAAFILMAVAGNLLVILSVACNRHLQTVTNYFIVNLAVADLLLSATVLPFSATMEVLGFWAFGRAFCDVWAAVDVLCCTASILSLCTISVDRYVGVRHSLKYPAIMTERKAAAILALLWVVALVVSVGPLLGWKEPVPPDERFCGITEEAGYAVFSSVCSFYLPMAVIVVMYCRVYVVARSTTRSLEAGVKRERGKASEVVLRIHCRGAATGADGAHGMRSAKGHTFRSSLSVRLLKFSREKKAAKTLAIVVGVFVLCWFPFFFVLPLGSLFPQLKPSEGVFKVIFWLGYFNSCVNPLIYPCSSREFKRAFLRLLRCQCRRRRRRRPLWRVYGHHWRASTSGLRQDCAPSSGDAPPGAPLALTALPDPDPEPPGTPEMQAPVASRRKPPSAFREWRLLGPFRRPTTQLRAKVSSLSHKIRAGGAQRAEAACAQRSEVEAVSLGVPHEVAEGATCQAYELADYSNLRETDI

[7] = biological target: T3, Alpha-1A adrenergic receptor (Rattus norvegicus) (UniProt P43140); experiment: Inhibition of (-)-noradrenaline-induced contraction of rat prostatic vas deferens (alpha1A receptor); assay type: functional
T3 sequence (whole entry): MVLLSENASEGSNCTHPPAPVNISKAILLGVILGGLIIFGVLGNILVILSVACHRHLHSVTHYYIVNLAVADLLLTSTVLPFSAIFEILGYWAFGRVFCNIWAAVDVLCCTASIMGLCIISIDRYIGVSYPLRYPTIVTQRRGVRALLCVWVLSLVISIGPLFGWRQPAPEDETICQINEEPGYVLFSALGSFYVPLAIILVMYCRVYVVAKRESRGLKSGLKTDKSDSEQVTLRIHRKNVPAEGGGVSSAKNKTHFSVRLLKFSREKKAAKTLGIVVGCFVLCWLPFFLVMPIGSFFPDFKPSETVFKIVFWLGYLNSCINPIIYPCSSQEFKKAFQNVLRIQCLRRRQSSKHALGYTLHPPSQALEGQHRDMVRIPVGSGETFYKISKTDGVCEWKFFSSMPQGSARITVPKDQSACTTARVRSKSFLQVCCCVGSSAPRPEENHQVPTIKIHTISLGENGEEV
Method in brief: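 Rat prostatic vas deferens portion equilibrated 60 min, washed every 15 min, primed twice with 10 µM noradrenaline, re-equilibrated 60 min; control noradrenaline concentration-response curve, then antagonist 30 min before repeat curve.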

[8] = biological target: Alpha adrenergic receptor 1A and 1D (Rattus norvegicus) (UniProt P23944+P43140); experiment: Selectivity given as ratio of pKb value against Alpha-1D receptor to pKb value against alpha1A receptor in rat; assay type: functional
Chain of Alpha adrenergic receptor 1A and 1D (Rattus norvegicus) (P23944 whole entry, looked up, one chain of several): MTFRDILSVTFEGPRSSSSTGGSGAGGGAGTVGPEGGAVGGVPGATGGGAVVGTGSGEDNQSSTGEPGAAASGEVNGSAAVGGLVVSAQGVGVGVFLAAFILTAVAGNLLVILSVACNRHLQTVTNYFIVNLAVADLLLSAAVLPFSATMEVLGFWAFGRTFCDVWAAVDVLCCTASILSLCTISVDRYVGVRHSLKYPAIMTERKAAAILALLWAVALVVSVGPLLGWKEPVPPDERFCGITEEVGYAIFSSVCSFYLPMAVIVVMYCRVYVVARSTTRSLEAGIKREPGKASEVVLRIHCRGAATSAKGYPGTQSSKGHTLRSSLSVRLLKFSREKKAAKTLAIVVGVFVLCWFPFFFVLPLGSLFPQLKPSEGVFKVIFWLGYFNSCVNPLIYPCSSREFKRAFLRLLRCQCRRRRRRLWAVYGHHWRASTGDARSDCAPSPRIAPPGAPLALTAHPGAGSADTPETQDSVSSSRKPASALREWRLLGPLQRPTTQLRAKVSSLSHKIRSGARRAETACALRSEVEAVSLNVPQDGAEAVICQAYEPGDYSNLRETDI

[9] = biological target: T4, Alpha-1A adrenergic receptor (Homo sapiens, UniProt P35348); experiment: Affinity constant towards human recombinant Alpha-1A adrenergic receptor using [3H]prazosin (from CHO cells) as radioligand by radioligand binding assay; assay type: cell-based
T4 sequence (P35348 whole entry): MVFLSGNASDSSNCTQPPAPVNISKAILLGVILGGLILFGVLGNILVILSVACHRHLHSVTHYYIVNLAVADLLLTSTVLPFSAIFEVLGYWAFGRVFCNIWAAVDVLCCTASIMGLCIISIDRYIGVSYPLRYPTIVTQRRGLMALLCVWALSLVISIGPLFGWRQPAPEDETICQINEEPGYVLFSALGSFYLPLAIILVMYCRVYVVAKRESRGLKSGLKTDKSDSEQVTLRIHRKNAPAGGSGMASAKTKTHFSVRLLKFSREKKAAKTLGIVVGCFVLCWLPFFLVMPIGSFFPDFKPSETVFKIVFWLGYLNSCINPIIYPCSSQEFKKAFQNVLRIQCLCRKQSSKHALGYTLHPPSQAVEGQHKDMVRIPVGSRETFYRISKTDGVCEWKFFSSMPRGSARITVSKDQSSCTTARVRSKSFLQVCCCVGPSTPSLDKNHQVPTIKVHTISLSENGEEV

[10] = Selectivity given as ratio of pKb value against Alpha-1D receptor to pKb value against Alpha-1B receptor in rat; assay type: functional

SMILES	Selectivity [1]	Selectivity [2]	Selectivity [3]	Ki [4] [nM]	Selectivity [5]	Ki [6] [nM]	pKb [7]	Selectivity [8]	Ki [9] [nM]	Selectivity [10]
O=C(O)C(=O)O.c1ccc(OCCNCC2COC(c3ccccc3)(c3ccccc3)O2)cc1 (centres undefined)	6	3	2	63.1	2	11.5	6.16	162	37.2	324
C[N+](C)(CCOc1ccccc1)CC1COC(c2ccccc2)(c2ccccc2)O1.O=C([O-])C(=O)O (centres undefined)	< 0.02	< 0.03	< 0.3	20.4	0.6	> 1000	< 5	> 15	33.9	4
COc1ccccc1OCCNCC1COC(c2ccccc2)(c2ccccc2)O1.O=C(O)C(=O)O (centres undefined)	7	3	1	45.7	2	9.33		13	24.5	20
CN(CCOc1ccccc1)CC1COC(c2ccccc2)(c2ccccc2)O1.O=C(O)C(=O)O (centres undefined)	< 0.3	< 0.9	0.6	257	0.3	> 1000	5.06	10	832	6
